Measurements reported in ChEMBL document CHEMBL1145040, “Biaryl analogues of conformationally constrained tricyclic tropanes as potent and selective norepinephrine reuptake inhibitors: synthesis and evaluation of their uptake inhibition at monoamine transporter sites” (J Med Chem, 2003).
pKi: −log10 of the molar value.

Experiments:
[1] = biological target: Norepinephrine transporter (Rattus norvegicus, UniProt Q9WTR4); experiment: Ability to inhibit [3H]NE reuptake at norepinephrine transporter from rat brain
Summary of the method: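 Synaptosomes (P2, rat brain) in modified KRH buffer (pH 7.4, nialamide) with drug, 30 min at 4 °C then 15 min at 37 °C. [3H]NE (9 nM final) uptake for 5 min; terminated by cold sodium-free buffer, GF/C filtration and scintillation counting. Specific uptake defined with 3 μM desipramine.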

[2] = biological target: Monoamine transporters; serotonin & dopamine (Rattus norvegicus) (UniProt P31652+P23977); experiment: Uptake ratio at serotonin to dopamine transporters from rat brain
Summary of the method: (§1)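 Selectivity ratios calculated from Ki values of the rat brain synaptosomal [3H]DA, [3H]5-HT and [3H]NE uptake inhibition assays.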

[3] = biological target: Monoamine transporters; Norepininephrine & dopamine (Rattus norvegicus) (UniProt P23977+Q9WTR4); experiment: Uptake ratio at norepinephrine to dopamine transporters from rat brain; summary of the method: as §1
[4] = biological target: Sodium-dependent dopamine transporter (Rattus norvegicus, UniProt P23977); experiment: Ability to inhibit [3H]DA reuptake at dopamine transporter from rat brain
Summary of the method: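 Rat brain P2 synaptosomes in modified KRH buffer (pH 7.4, nialamide); drug preincubation 30 min at 4 °C, then 15 min at 37 °C. [3H]DA (~5 nM final) uptake for 5 min, ended with cold sodium-free buffer, GF/C filtration and scintillation counting.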

[5] = biological target: Monoamine transporters; Norepinephrine & serotonin (Rattus norvegicus) (UniProt P31652+Q9WTR4); experiment: Uptake ratio at norepinephrine to serotonin transporters from rat brain; summary of the method: as §1
[6] = biological target: Sodium-dependent serotonin transporter (Rattus norvegicus, UniProt P31652); experiment: Ability to inhibit [3H]5-HT reuptake at serotonin transporter from rat brain
Summary of the method: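 P2 synaptosomes from rat brain in modified KRH buffer (pH 7.4, nialamide), preincubated with drug 30 min at 4 °C, then 15 min at 37 °C. [3H]5-HT (~5 nM final) added for 5 min; stopped with cold sodium-free buffer, then GF/C filtration and scintillation counting. Nonspecific uptake set with 10 μM fluoxetine.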

Norepinephrine transporter, sequence (Q9WTR4 whole entry): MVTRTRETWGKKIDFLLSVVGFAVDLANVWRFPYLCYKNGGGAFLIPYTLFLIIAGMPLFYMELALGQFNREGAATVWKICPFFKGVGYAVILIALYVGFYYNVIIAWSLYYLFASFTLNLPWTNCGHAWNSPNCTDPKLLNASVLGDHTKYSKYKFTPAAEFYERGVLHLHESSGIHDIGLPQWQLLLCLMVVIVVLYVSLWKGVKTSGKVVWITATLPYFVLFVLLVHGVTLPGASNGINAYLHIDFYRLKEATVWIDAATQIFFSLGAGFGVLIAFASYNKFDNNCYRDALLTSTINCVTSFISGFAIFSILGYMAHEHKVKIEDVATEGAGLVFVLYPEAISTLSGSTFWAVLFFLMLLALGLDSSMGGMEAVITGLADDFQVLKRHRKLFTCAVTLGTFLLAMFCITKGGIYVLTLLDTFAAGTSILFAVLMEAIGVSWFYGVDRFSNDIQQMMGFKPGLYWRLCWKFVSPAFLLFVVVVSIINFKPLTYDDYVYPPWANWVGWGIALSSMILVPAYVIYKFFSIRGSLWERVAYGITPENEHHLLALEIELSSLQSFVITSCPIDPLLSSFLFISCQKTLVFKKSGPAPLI
Sodium-dependent serotonin transporter, sequence (P31652 whole entry): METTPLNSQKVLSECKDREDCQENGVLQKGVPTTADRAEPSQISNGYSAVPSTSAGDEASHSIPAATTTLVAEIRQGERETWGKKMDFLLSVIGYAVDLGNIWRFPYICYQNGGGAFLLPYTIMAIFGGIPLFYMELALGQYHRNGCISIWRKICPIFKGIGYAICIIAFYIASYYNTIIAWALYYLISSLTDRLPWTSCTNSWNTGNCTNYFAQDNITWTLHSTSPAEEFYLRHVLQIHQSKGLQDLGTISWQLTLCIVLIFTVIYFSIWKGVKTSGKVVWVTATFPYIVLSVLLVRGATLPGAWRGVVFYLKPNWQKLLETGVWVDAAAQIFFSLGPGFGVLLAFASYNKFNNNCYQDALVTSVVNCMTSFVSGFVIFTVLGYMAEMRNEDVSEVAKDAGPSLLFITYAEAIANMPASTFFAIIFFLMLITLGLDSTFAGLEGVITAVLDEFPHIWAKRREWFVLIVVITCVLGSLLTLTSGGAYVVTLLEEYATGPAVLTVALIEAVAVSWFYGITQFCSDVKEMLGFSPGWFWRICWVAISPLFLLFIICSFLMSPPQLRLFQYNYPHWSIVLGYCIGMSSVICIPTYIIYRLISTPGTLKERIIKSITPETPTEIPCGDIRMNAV
Sodium-dependent dopamine transporter, sequence (P23977 whole entry): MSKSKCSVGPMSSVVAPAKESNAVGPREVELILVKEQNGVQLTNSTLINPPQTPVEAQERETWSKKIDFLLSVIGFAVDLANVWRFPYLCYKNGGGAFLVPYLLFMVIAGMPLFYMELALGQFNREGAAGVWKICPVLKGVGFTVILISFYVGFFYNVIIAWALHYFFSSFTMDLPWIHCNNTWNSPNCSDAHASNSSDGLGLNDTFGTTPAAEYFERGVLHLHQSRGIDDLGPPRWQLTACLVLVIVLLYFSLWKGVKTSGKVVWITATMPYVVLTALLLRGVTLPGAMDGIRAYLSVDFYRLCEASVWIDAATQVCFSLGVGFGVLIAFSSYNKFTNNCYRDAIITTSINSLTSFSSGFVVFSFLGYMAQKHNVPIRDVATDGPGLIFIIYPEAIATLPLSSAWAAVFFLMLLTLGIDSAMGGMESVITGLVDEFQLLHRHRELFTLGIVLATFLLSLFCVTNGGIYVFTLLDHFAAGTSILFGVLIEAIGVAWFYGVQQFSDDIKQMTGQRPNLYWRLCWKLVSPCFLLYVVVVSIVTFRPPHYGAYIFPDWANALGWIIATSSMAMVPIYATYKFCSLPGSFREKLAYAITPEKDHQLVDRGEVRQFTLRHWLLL
Monoamine transporters; serotonin & dopamine (Rattus norvegicus), sequence (P23977 whole entry, looked up): as the sequence (P23977 whole entry) above
Monoamine transporters; serotonin & dopamine (Rattus norvegicus), sequence (P31652 whole entry, looked up): as the sequence (P31652 whole entry) above

SMILES | pKi [1] | Ratio [2] | Ratio [3] | pKi [4] | Ratio [5] | pKi [6]
COC(=O)C1C2CCC3CCC1N(C/C2=C\c1ccc(-c2ccc(Cl)c(Cl)c2)cc1)C3 (centres undefined) | 8.01 | 1.01 | 0.04 | 6.63 | 0.04 | 6.62
COC(=O)C1C2CCC3CCC1N(C/C2=C\c1ccc(-c2ccccc2)c(Cl)c1)C3 (centres undefined) | 6.00 | 0.09 | 0.23 | 5.37 | 2.71 | 6.44
COC(=O)C1C2CCC3CCC1N(C/C2=C\c1ccc(-c2ccc(Cl)cc2)cc1)C3 (centres undefined) | 6.13 | 3.03 | 1.77 | 6.38 | 0.59 | 5.90
COC(=O)C1C2CCC3CCC1N(C/C2=C\c1ccc(-c2ccco2)cc1)C3 (centres undefined) | 7.86 | 2.54 | 0.14 | 7.01 | 0.06 | 6.61
COC(=O)C1C2CCC3CCC1N(C/C2=C\c1ccc(-c2ccc(C)cc2)cc1)C3 (centres undefined) | 7.64 | 6.97 | 0.11 | 6.67 | 0.02 | 5.83
COC(=O)C1C2CCC3CCC1N(C/C2=C\c1ccc(-c2ccc(I)cc2)cc1)C3 (centres undefined) | 6.94 | 1.75 | 0.3 | 6.42 | – | 6.18
OC[C@@H]1C2CCC3CCC1N(C/C2=C\c1ccc(-c2ccccc2)cc1)C3 (some centres undefined) | 6.74 | 1.19 | 0.14 | 5.89 | 0.12 | 5.81
COC(=O)C1C2CCC3CCC1N(C/C2=C\c1ccc(-c2cccc(Cl)c2)cc1)C3 (centres undefined) | 7.76 | 2.4 | 0.2 | 7.05 | 0.08 | 6.67
COC(=O)[C@@H]1C2CCC3CCC1N(C/C2=C\c1ccc(-c2ccccc2)cc1)C3 (some centres undefined) | 7.92 | 1.29 | 0.02 | 6.32 | 0.02 | 6.21
COC(=O)C1C2CCC3CCC1N(C/C2=C\c1ccc(-c2ccc(Cl)cc2Cl)cc1)C3 (centres undefined) | 6.33 | 0.25 | 0.29 | 5.80 | 1.19 | 6.41
COC(=O)C1C2CCC3CCC1N(C/C2=C\c1ccc(-c2ccccc2)s1)C3 (centres undefined) | 7.87 | 0.4 | 0.08 | 6.75 | 0.19 | 7.15
COC(=O)C1C2CCC3CCC1N(C/C2=C\c1ccc(-c2cc(Cl)cc(Cl)c2)cc1)C3 (centres undefined) | 7.21 | 3.62 | 0.58 | 6.97 | 0.16 | 6.42
COC(=O)C1C2CCC3CCC1N(C/C2=C\c1ccc(-c2ccsc2)cc1)C3 (centres undefined) | 7.69 | 0.52 | 0.07 | 6.56 | 0.14 | 6.84
COC(=O)C1C2CCC3CCC1N(C/C2=C\c1ccc(-c2ccc(C#N)cc2)cc1)C3 (centres undefined) | 7.49 | 19.3 | 0.69 | 7.33 | 0.04 | 6.04
COC(=O)C1C2CCC3CCC1N(C/C2=C\c1ccc(-c2ccc(C)s2)cc1)C3 (centres undefined) | 7.65 | 0.3 | – | 6.17 | 0.11 | 6.70
COC(=O)C1C2CCC3CCC1N(C/C2=C\c1ccc(-c2ccc(OC)cc2)cc1)C3 (centres undefined) | 7.41 | 4.04 | 0.05 | 6.08 | 0 | 5.47
COC(=O)C1C2CCC3CCC1N(C/C2=C\c1ccc(-c2ccc(N(C)C)cc2)cc1)C3 (centres undefined) | 7.24 | 0.95 | 0.05 | 5.98 | 0.06 | 6.00
COC(=O)C1C2CCC3CCC1N(C/C2=C\c1ccc(-c2ccc(OC)cc2)s1)C3 (centres undefined) | 7.99 | 1.43 | 0.03 | 6.50 | 0.02 | 6.27
COC(=O)C1C2CCC3CCC1N(C/C2=C\c1ccc(-c2cccs2)cc1)C3 (centres undefined) | 7.70 | 0.47 | 0.13 | 6.81 | 0.27 | 7.14
CC(=O)OCC1C2CCC3CCC1N(C/C2=C\c1ccc(-c2ccccc2)cc1)C3 (centres undefined) | 7.24 | 0.28 | 0.35 | 6.78 | 1.24 | 7.34
COC(=O)C1C2CCC3CCC1N(C/C2=C\c1ccc(-c2ccc(C(F)(F)F)cc2)cc1)C3 (centres undefined) | 5.94 | 0.71 | 0.37 | 5.51 | 0.52 | 5.65
COC(=O)C1C2CCC3CCC1N(C/C2=C\c1ccc(-n2cccc2)cc1)C3 (centres undefined) | 7.34 | 0.26 | 0.08 | 6.25 | 0.31 | 6.83
O=C(OCC1C2CCC3CCC1N(C/C2=C\c1ccc(-c2ccc(Cl)c(Cl)c2)c(Cl)c1)C3)c1ccccc1 (centres undefined) | < 5.00 | 0.17 | – | 5.25 | – | 6.02
